How the values were obtained:
Mus musculus [1] = species: Mus musculus; assay: Toxicity in mouse assessed as spontaneous motility and inspection activity after 5 mins by hole board test; format: organism-based; details: in vivo
Procedure, shortened: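 Hole-board: 40 cm square plane with 16 holes of 3 cm, arranged 4×4. Each mouse placed centrally and free to move for […]. Photocells counted locomotion (spontaneous motility) and hole exploration, both as counts in 5 min. Compared with saline-treated mice.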

Mus musculus [2] = assay: Effect on passive avoidance in mouse assessed as latency time to enter dark room in retention session at 0.1 mg/kg, ip treated 20 mins before training session; format: functional; details: route intraperitoneal
Procedure, shortened: (§1)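 Same step-through passive avoidance without scopolamine. Punishment is a 40 cm fall into 10 °C water on entering the dark room. Mice not entering within 60 s at training were excluded. Compound given ip at 1:10 dilution steps, 20 min before training, in saline or saline/DMSO 4:1. Controls received an extra saline injection right after training. Latency to enter the dark room recorded at training and at next-day retention.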

Mus musculus [3] = assay: Antiamnesic activity in ip dosed mouse assessed as reversal of scopolamine-induced memory loss treated 20 mins before training session by passive avoidance test; format: functional; details: read-out: MED
Procedure, shortened: (§2)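 Step-through passive avoidance in mice: lit and dark compartments joined by a guillotine door. Entering the dark side drops the mouse 40 cm into 10 °C water, a non-painful punishment. Mice not entering within 60 s at training were excluded. Compound given ip at 1:10 dilution steps […], 20 min before training. Vehicle was saline or saline/DMSO 4:1. Scopolamine 1.5 mg/kg ip immediately after punishment. Retention tested next day. MED is the lowest dose reversing amnesia.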

Mus musculus [4] = assay: Antiamnesic activity in scopolamine-induced mouse assessed as latency time to enter dark room in retention session at 0.1 mg/kg, ip treated 20 mins before training session by passive avoidance test; format: functional; details: route intraperitoneal; procedure, shortened: as §2
Mus musculus [5] = species: Mus musculus; assay: Toxicity in mouse assessed as motor coordination after 45 mins by rotarod test; format: organism-based; details: in vivo, 0.75 h
Procedure, shortened: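 Rota-rod: rod 30 cm long, 15 cm above the base, split into five sections, rotating at 16 rpm. Falls counted over 30 s. Mice with fewer than 3 or more than 6 falls in the pretest were rejected. Performance measured at pretest and 15, 30 and 45 min after test start. Compared with saline-treated mice.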

Mus musculus [6] = assay: Effect on passive avoidance in mouse assessed as latency time to enter dark room in training session at 0.1 mg/kg, ip treated 20 mins before training session; format: functional; details: route intraperitoneal; procedure, shortened: as §1
Mus musculus [7] = assay: Antiamnesic activity in scopolamine-induced mouse assessed as latency time to enter dark room in training session at 0.1 mg/kg, ip treated 20 mins before training session by passive avoidance test; format: functional; details: route intraperitoneal; procedure, shortened: as §2
Mus musculus [8] = species: Mus musculus; assay: Effect on passive avoidance in mouse treated 20 mins before training session; format: functional; details: read-out: MED; procedure, shortened: as §1
Mus musculus [9] = assay: Antiamnesic activity in scopolamine-induced mouse assessed as latency time to enter dark room in training session at 0.01 mg/kg, ip treated 20 mins before training session by passive avoidance test; format: functional; details: route intraperitoneal; procedure, shortened: as §2
Mus musculus [10] = assay: Antiamnesic activity in scopolamine-induced mouse assessed as latency time to enter dark room in retention session at 0.01 mg/kg, ip treated 20 mins before training session by passive avoidance test; format: functional; details: route intraperitoneal; procedure, shortened: as §2
Mus musculus [11] = assay: Antiamnesic activity in scopolamine-induced mouse assessed as latency time to enter dark room in retention session at 0.001 mg/kg, ip treated 20 mins before training session by passive avoidance test; format: functional; details: route intraperitoneal; procedure, shortened: as §2
Mus musculus [12] = assay: Antiamnesic activity in scopolamine-induced mouse assessed as latency time to enter dark room in training session at 0.001 mg/kg, ip treated 20 mins before training session by passive avoidance test; format: functional; details: route intraperitoneal; procedure, shortened: as §2
Mus musculus [13] = assay: Effect on passive avoidance in mouse assessed as latency time to enter dark room in retention session at 0.01 mg/kg, ip treated 20 mins before training session; format: functional; details: route intraperitoneal; procedure, shortened: as §1
Mus musculus [14] = assay: Effect on passive avoidance in mouse assessed as latency time to enter dark room in training session at 0.01 mg/kg, ip treated 20 mins before training session; format: functional; details: route intraperitoneal; procedure, shortened: as §1
Mus musculus [15] = assay: Antiamnesic activity in scopolamine-induced mouse assessed as latency time to enter dark room in retention session at 10 mg/kg, ip treated 20 mins before training session by passive avoidance test; format: functional; details: route intraperitoneal; procedure, shortened: as §2
Mus musculus [16] = assay: Antiamnesic activity in scopolamine-induced mouse assessed as latency time to enter dark room in training session at 10 mg/kg, ip treated 20 mins before training session by passive avoidance test; format: functional; details: route intraperitoneal; procedure, shortened: as §2
Mus musculus [17] = assay: Effect on passive avoidance in mouse assessed as latency time to enter dark room in retention session at 1.0 mg/kg, ip treated 20 mins before training session; format: functional; details: route intraperitoneal; procedure, shortened: as §1
Mus musculus [18] = assay: Effect on passive avoidance in mouse assessed as latency time to enter dark room in training session at 1.0 mg/kg, ip treated 20 mins before training session; format: functional; details: route intraperitoneal; procedure, shortened: as §1
Mus musculus [19] = assay: Effect on passive avoidance in mouse assessed as latency time to enter dark room in retention session at 10 mg/kg, ip treated 20 mins before training session; format: functional; details: route intraperitoneal; procedure, shortened: as §1
Mus musculus [20] = assay: Antiamnesic activity in scopolamine-induced mouse assessed as latency time to enter dark room in training session at 1.0 mg/kg, ip treated 20 mins before training session by passive avoidance test; format: functional; details: route intraperitoneal; procedure, shortened: as §2
Mus musculus [21] = assay: Antiamnesic activity in scopolamine-induced mouse assessed as latency time to enter dark room in retention session at 1.0 mg/kg, ip treated 20 mins before training session by passive avoidance test; format: functional; details: route intraperitoneal; procedure, shortened: as §2
Mus musculus [22] = assay: Effect on passive avoidance in mouse assessed as latency time to enter dark room in training session at 10 mg/kg, ip treated 20 mins before training session; format: functional; details: route intraperitoneal; procedure, shortened: as §1
Mus musculus [23] = assay: Antiamnesic activity in scopolamine-induced mouse assessed as latency time to enter dark room in training session at 30 mg/kg, ip treated 20 mins before training session by passive avoidance test; format: functional; details: route intraperitoneal
Mus musculus [24] = assay: Antiamnesic activity in scopolamine-induced mouse assessed as latency time to enter dark room in retention session at 30 mg/kg, ip treated 20 mins before training session by passive avoidance test; format: functional; details: route intraperitoneal
Procedure, shortened: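 Mouse step-through passive avoidance in a two-compartment box (lit and dark, guillotine door); entry into the dark side is punished by a fall from 40 cm into a 10 °C water bath. Drug given ip 20 min before training. Scopolamine 1.5 mg/kg given immediately after training. Retention tested the next day, read as latency to enter the dark room. Mice not entering within 60 s at training were excluded.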

| SMILES | Activity (Mus musculus [1]) | minimal effective dose (Mus musculus [3]) | Activity (Mus musculus [5]) | minimal effective dose (Mus musculus [8]) | other results |
| --- | --- | --- | --- | --- | --- |
| CC(C)S(=O)(=O)Nc1ccc(N(C)C(=O)c2ccccc2)cc1 | Non-toxic | 0.1 mg/kg | Non-toxic | 0.1 mg/kg | Activity (Mus musculus [2]): 121 s; Activity (Mus musculus [4]): 75.9 s; Activity (Mus musculus [6]): 17.3 s; Activity (Mus musculus [7]): 21.6 s |
| CC(=O)NC1CCN(S(=O)(=O)c2ccc(F)cc2)CC1 [SAPUNIFIRAM] | Non-toxic | 0.01 mg/kg | Non-toxic | 0.1 mg/kg | Activity (Mus musculus [2]): 126.8 s; Activity (Mus musculus [9]): 14.5 s; Activity (Mus musculus [6]): 19.1 s; Activity (Mus musculus [10]): 90.6 s |
| O=C1CCC2CN(S(=O)(=O)c3ccc(F)cc3)CCN12 (centres undefined) [UNIFIRAM] | Non-toxic | 0.001 mg/kg | Non-toxic | 0.01 mg/kg | Activity (Mus musculus [11]): 104.4 s; Activity (Mus musculus [12]): 19.7 s; Activity (Mus musculus [13]): 131.6 s; Activity (Mus musculus [14]): 15.4 s |
| CC(=O)N[C@H]1CC[C@H](NS(=O)(=O)c2ccc(F)cc2)CC1 | Non-toxic | 10 mg/kg | Non-toxic | 0.01 mg/kg | Activity (Mus musculus [15]): 26.3 s; Activity (Mus musculus [16]): 17 s; Activity (Mus musculus [13]): 52.8 s; Activity (Mus musculus [14]): 19.2 s |
| CC(=O)N1CCN(C(=O)c2ccccc2)CC1 | Non-toxic | 10 mg/kg | Non-toxic | – | Activity (Mus musculus [15]): 119 s; Activity (Mus musculus [16]): 11.3 s |
| CCC(=O)N1CCN(C(=O)c2ccccc2)CC1 [SUNIFIRAM] | Non-toxic | 0.001 mg/kg | Non-toxic | 0.01 mg/kg | Activity (Mus musculus [11]): 91.5 s; Activity (Mus musculus [12]): 20.5 s; Activity (Mus musculus [13]): 126.7 s; Activity (Mus musculus [14]): 18.1 s |
| CC(C)S(=O)(=O)N(C)c1ccc(N(C)C(=O)c2ccccc2)cc1 | Non-toxic | 0.01 mg/kg | Non-toxic | 1 mg/kg | Activity (Mus musculus [17]): 123.6 s; Activity (Mus musculus [9]): 20.7 s; Activity (Mus musculus [10]): 91.8 s; Activity (Mus musculus [18]): 19.6 s |
| CC(C)S(=O)(=O)N(C)c1ccc(N(C)S(=O)(=O)c2ccc(F)cc2)cc1 | Non-toxic | 0.01 mg/kg | Non-toxic | 1 mg/kg | Activity (Mus musculus [17]): 158.6 s; Activity (Mus musculus [9]): 18.8 s; Activity (Mus musculus [10]): 70.5 s; Activity (Mus musculus [18]): 30 s |
| CCC(=O)N[C@H]1CC[C@@H](NC(=O)CC)CC1 | Non-toxic | 1 mg/kg | Non-toxic | 10 mg/kg | Activity (Mus musculus [19]): 165.2 s; Activity (Mus musculus [20]): 17.8 s; Activity (Mus musculus [21]): 106.2 s; Activity (Mus musculus [22]): 34.8 s |
| CC(C)S(=O)(=O)N(C)c1ccc(NC(=O)c2ccccc2)cc1 | Non-toxic | 0.01 mg/kg | Non-toxic | – | Activity (Mus musculus [9]): 20.6 s; Activity (Mus musculus [10]): 66.7 s |
| O=C1c2ccccc2C2CN(S(=O)(=O)c3ccc(F)cc3)CCN12 (centres undefined) | Non-toxic | 0.1 mg/kg | Non-toxic | – | Activity (Mus musculus [4]): 74.5 s; Activity (Mus musculus [7]): 15.6 s |
| CC(C)S(=O)(=O)Nc1ccc(N(C)S(=O)(=O)c2ccc(F)cc2)cc1 | Non-toxic | 0.1 mg/kg | Non-toxic | 1 mg/kg | Activity (Mus musculus [17]): 149.8 s; Activity (Mus musculus [4]): 103.6 s; Activity (Mus musculus [7]): 20.2 s; Activity (Mus musculus [18]): 26.2 s |
| CC(C)S(=O)(=O)Nc1ccc(NC(=O)c2ccccc2)cc1 | Non-toxic | 10 mg/kg | Non-toxic | 1 mg/kg | Activity (Mus musculus [15]): 88.1 s; Activity (Mus musculus [17]): 116.7 s; Activity (Mus musculus [16]): 16.8 s; Activity (Mus musculus [18]): 22.1 s |
| NC(=O)CN1CCCC1=O [PIRACETAM] | – | 30 mg/kg | – | – | Activity (Mus musculus [23]): 17.6 s; Activity (Mus musculus [24]): 108.8 s |
| CCC(=O)N[C@H]1CC[C@@H](NS(=O)(=O)c2ccc(F)cc2)CC1 | Non-toxic | 0.1 mg/kg | Non-toxic | 10 mg/kg | Activity (Mus musculus [19]): 162.9 s; Activity (Mus musculus [22]): 25.3 s; Activity (Mus musculus [4]): 89.1 s; Activity (Mus musculus [7]): 16.8 s |
| CCC(=O)N[C@H]1CC[C@H](NS(=O)(=O)c2ccc(F)cc2)CC1 | Non-toxic | 1 mg/kg | Non-toxic | 0.1 mg/kg | Activity (Mus musculus [2]): 56.3 s; Activity (Mus musculus [20]): 17.5 s; Activity (Mus musculus [21]): 16.4 s; Activity (Mus musculus [6]): 16.9 s |

Reference: ChEMBL document CHEMBL1151695, “Design, synthesis and preliminary pharmacological evaluation of new analogues of DM232 (unifiram) and DM235 (sunifiram) as cognition modulators” (Bioorg Med Chem, 2008)
